Drawing on ChEMBL document CHEMBL1129050, “Correlation of anti-HIV potency with lipophilicity in a series of cosalane analogs having normal alkenyl and phosphodiester chains as cholestane replacements” (J Med Chem, 1996), this text covers EC50 and IC50 for twelve compounds.

The test system of assay [1] is CEM-SS. In words: Effective concentration against HIV-1RF induced cytopathicity in CEM-SS cells. The note with it: Homo sapiens. The assay is classed as functional, cell-based. The method, boiled down: (§1)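 CEM-SS cells (5000/well) infected with thawed HIV-1 RF stock at MOI 0.01 in the presence of serially diluted compound (as ammonium salts); 37 °C, 5% CO₂, 6 days. Supernatant assayed for RT activity, p24 and/or infectious virus; cell protection from cytopathic effect read by XTT. EC₅₀ averaged from at least two determinations; compounds tested up to […].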
In general terms: Cytopathic effects are the visible damage that an infection or toxin causes in cultured cells.

For assay [2], the system named is CEM-SS. In words: Cytotoxic concentration against mock-infected CEM-SS cells. The assay is classed as functional, cell-based. The conditions noted are these: Homo sapiens. Put shortly: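 Uninfected (mock-infected) CEM-SS cells, exponentially growing, seeded at 5000 cells/well with serially diluted compound (tested as ammonium salts) in complete medium; 37 °C, 5% CO₂, 6 days. Growth/viability by XTT assay; IC₅₀ = 50% cytotoxic concentration, averaged from at least two determinations.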

Assay [3] has as its system CEM-SS. In words: Effective concentration against HIV-1RF induced cytopathicity in CEM-SS cells; No antiviral uM. Type of assay: functional, cell-based, Homo sapiens. Put shortly:
as §1

Assay [4] has as its system CEM-SS. Briefly: Effective concentration against HIV-1RF induced cytopathicity in CEM-SS cells; No antiviral activity was observed at concentrations uM. Type of assay: functional, cell-based, Homo sapiens. The method, boiled down: as §1

pEC50, pIC50: −log10 of the molar value.

As to `O=C(O)c1cc(Cc2cc(Cl)c(O)c(C(=O)O)c2)cc(Cl)c1O`, the pEC50 (commonly the negative decadic logarithm of the EC50, by convention in mol/L) in the assay with CEM-SS [1] is 3.48. Besides, the pIC50 (as a rule, the negative decadic logarithm of the IC50, by convention in mol/L) in the assay on CEM-SS [2] is under 3.44.
With `O=C(O)c1cc(C(=CCC23CC4CC(CC(C4)C2)C3)c2cc(Cl)c(O)c(C(=O)O)c2)cc(Cl)c1O`, the EC50 entry in the assay on CEM-SS [3] was “Not Active”. For the same compound, the pIC50 with CEM-SS [2] was 3.98.
`CCCCCCCCCCCCCCCC=C(c1cc(Cl)c(O)c(C(=O)O)c1)c1cc(Cl)c(O)c(C(=O)O)c1` gave a pEC50 in the assay with CEM-SS [1] of 4.70. Besides, the pIC50 in the assay on CEM-SS [2] is under 4.46.
As for `CCCCCCCCCCCCCCCCCCOP(=O)(O)OCCC=C(c1cc(Cl)c(O)c(C(=O)O)c1)c1cc(Cl)c(O)c(C(=O)O)c1`, the EC50 result in the assay with CEM-SS [3] is “Not Active”. The compound further gave a negative logarithm of the IC50 (pIC50) with CEM-SS [2] of 4.13.
The corresponding values for `CCCCCCCCCCCCCCCCOP(=O)(O)OCCC=C(c1cc(Cl)c(O)c(C(=O)O)c1)c1cc(Cl)c(O)c(C(=O)O)c1` are “Not Active” and 4.08.
`CCCCCCCCCC=C(c1cc(Cl)c(O)c(C(=O)O)c1)c1cc(Cl)c(O)c(C(=O)O)c1` gave a negative logarithm of the EC50 (pEC50) with CEM-SS [1] of 4.36. This compound also showed a pIC50 in the assay on CEM-SS [2] of under 4.31.
As for `CCCCCC=C(c1cc(Cl)c(O)c(C(=O)O)c1)c1cc(Cl)c(O)c(C(=O)O)c1`, the pIC50 in the assay with CEM-SS [2] was under 4.02. Besides, the EC50 entry in the assay with CEM-SS [4] was “Not Active”.
`CCCCCCCC/C=C\CCCCCCCCOP(=O)(O)OCCC=C(c1cc(Cl)c(O)c(C(=O)O)c1)c1cc(Cl)c(O)c(C(=O)O)c1` showed a pEC50 in the assay on CEM-SS [1] of 4.31. Further, the pIC50 in the assay with CEM-SS [2] is 4.21.
On to `CCCCC/C=C\C/C=C\CCCCCCCCOP(=O)(O)OCCC=C(c1cc(Cl)c(O)c(C(=O)O)c1)c1cc(Cl)c(O)c(C(=O)O)c1`, for which the negative logarithm of the EC50 (pEC50) in the assay on CEM-SS [1] was 4.29. The pIC50 in the assay on CEM-SS [2] is 4.07.
The corresponding values for `CC(C)CCCC(C)[C@H]1CC[C@H]2[C@@H]3CCC4C[C@@H](CCC=C(c5cc(Cl)c(O)c(C(=O)O)c5)c5cc(Cl)c(O)c(C(=O)O)c5)CC[C@]4(C)[C@H]3CC[C@]12C` (some centres undefined) are 5.52 and under 3.52.
In the same order, the values of `CCCCCCCCCCCCCCCCCCCCCCCCCCCCCC=C(c1cc(Cl)c(O)c(C(=O)O)c1)c1cc(Cl)c(O)c(C(=O)O)c1` are 4.88 and under 3.66.
Consider `CCCCCCCCCCCCCCOP(=O)(O)OCCC=C(c1cc(Cl)c(O)c(C(=O)O)c1)c1cc(Cl)c(O)c(C(=O)O)c1`, for which the EC50 entry with CEM-SS [3] is given as “Not Active”. Further, the pIC50 in the assay with CEM-SS [2] is 4.00.
